Measured values taken from ChEMBL document CHEMBL5674881, “The therapeutic properties of resminostat for hepatocellular carcinoma” (2018).
The source made the active and inactive calls. No cut-off for these calls is given here.

Key:
[1] = tested on: HepG2; test: Effect on human HepG2 cells assessed as reduction in HDAC1 mRNA level at 80 nM incubated for 24 hrs by qRT-PCR analysis; assay type: functional, cell-based
Procedure, shortened: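 HepG2 (EMEM) and Huh7 (DMEM) cells, both with 10% FBS, treated with 30% differentiated-SGBS conditioned medium with or without 80 nM drug. HDAC1 RNA given as fold change versus untreated cells or between treatments (n = 3).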

[2] = tested on: Huh-7; test: Anti-proliferative activity against human Huh-7 cells assessed as reduced cell proliferation at 80 nM incubated for 24 hrs by Fluoro Fire-Blue ProViaTox assay; assay type: functional, cell-based
[3] = tested on: HepG2; test: Anti-proliferative activity against human HepG2 cells assessed as reduced cell proliferation at 80 nM incubated for 24 hrs by Fluoro Fire-Blue ProViaTox assay; assay type: functional, cell-based
[4] = tested on: HepG2; test: Anti-proliferative activity against human HepG2 cells assessed as reduced cell proliferation at 80 nM incubated for 24 hrs in presence of SGBS CM by Fluoro Fire-Blue ProViaTox assay; assay type: functional, cell-based
[5] = tested on: Hep 3B2; test: Effect on human Hep3B cells assessed as reduction of HDAC global activity at 80 nM incubated for 24 hrs in presence of SGBS CM by FluoroFire HDAC Activity Assay Kit relative to control; assay type: functional; parameters: scale not given: the % may be the effect or the level left
Procedure, shortened: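 Hep3B cells treated 24 h with 80 nM drug, alone or with 30% SGBS conditioned medium. Lysates made with lysis reagent (15 min, room temperature, shaking), spun, and supernatant used. Preincubated 20 min at 37°C, then Emerald substrate added for 1 h at 37°C. Fluorescence read at Ex 490/Em 525 nm. HeLa nuclear extract as positive control, HeLa extract with trichostatin A as negative control (n = 3).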

[6] = tested on: Hep 3B2; test: Effect on human Hep3B cells assessed as reduction in HDAC1 mRNA level at 80 nM incubated for 24 hrs by qRT-PCR analysis; assay type: functional, cell-based
Procedure, shortened: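 RNA levels of HDAC1 and HDAC2 measured in Hep3B cells after 24 h with 80 nM drug, 17-AAG (50 nM) or the combination (n = 3). Cells grown in EMEM with 10% FBS at 37°C, 5% CO2.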

[7] = tested on: Hep 3B2; test: Effect on human Hep3B cells assessed as reduction in HDAC3 mRNA level at 80 nM incubated for 24 hrs in presence of SGBS CM by qRT-PCR analysis; assay type: functional, cell-based
Procedure, shortened: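 Hep3B cells exposed to 30% conditioned medium from differentiated SGBS adipocytes, with or without 80 nM drug. HDAC1, 2 and 3 RNA given as fold change versus untreated cells or between treatments.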

[8] = tested on: Hep 3B2; test: Anti-proliferative activity against human Hep3B cells assessed as increase in Caspase 3 expression at 80 nM incubated for 24 hrs by qRT-PCR analysis; assay type: functional, cell-based
[9] = tested on: Hep 3B2; test: Anti-proliferative activity against human Hep3B cells assessed as increase in Caspase 7 expression at 80 nM incubated for 24 hrs by qRT-PCR analysis; assay type: functional, cell-based
[10] = tested on: Hep 3B2; test: Anti-proliferative activity against human Hep3B cells assessed as increase in cleaved Caspase 8 level at 80 nM incubated for 24 hrs in presence of SGBS CM by Tetraplex-Assay Kit analysis; assay type: functional, cell-based
Procedure, shortened: (§1)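 Hep3B seeded at 20000 cells/well overnight, then treated with 30% differentiated SGBS conditioned medium with or without resminostat 80 nM for 24 h. Tetraplex caspase substrate buffer added during treatment for real-time cleavage read-out: Caspase 3/7 at Ex 535/Em 620 nm, Caspase 8 at Ex 490/Em 525 nm, Caspase 9 at Ex 370/Em 450 nm. Compared with controls or between treatments; n = 3.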

[11] = tested on: Hep 3B2; test: Anti-proliferative activity against human Hep3B cells assessed as increase in cleaved Caspase 9 level at 80 nM incubated for 24 hrs in presence of SGBS CM by Tetraplex-Assay Kit analysis; assay type: functional, cell-based; procedure, shortened: as §1
[12] = tested on: Hep 3B2; test: Downregulation of BCL2 expression in human Hep3B cells at 80 nM incubated for 24 hrs by qRT-PCR analysis; assay type: functional, cell-based
[13] = tested on: Hep 3B2; test: Upregulation of BIM expression in human Hep3B cells at 80 nM incubated for 24 hrs by qRT-PCR analysis; assay type: functional, cell-based
Procedure, shortened: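 RNA levels of BCL-2, BIM, BAX and BAD measured in Hep3B cells after 24 h with 80 nM drug. Triplicates, three independent experiments, t-test.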

[14] = tested on: Hep 3B2; test: Anti-proliferative activity against human Hep3B cells assessed as increase in BIM mRNA level at 80 nM incubated for 24 hrs by qRT-PCR analysis; assay type: functional, cell-based
[15] = tested on: Hep 3B2; test: Anti-proliferative activity against human Hep3B cells assessed as decrease in Cyclin D1 expression at 80 nM incubated for 24 hrs in presence of SGBS CM by qRT-PCR analysis; assay type: functional, cell-based
[16] = tested on: Hep 3B2; test: Anti-proliferative activity against human Hep3B cells assessed as decrease in leptin mRNA level at 80 nM incubated for 24 hrs in presence of SGBS CM by qRT-PCR analysis; assay type: functional, cell-based
[17] = tested on: Hep 3B2; test: Anti-proliferative activity against human Hep3B cells assessed as decrease in STAT3 mRNA level at 80 nM incubated for 24 hrs in presence of SGBS CM by qRT-PCR analysis; assay type: functional, cell-based
[18] = tested on: Hep 3B2; test: Anti-proliferative activity against human Hep3B cells assessed as decrease in TNF-alpha mRNA level at 80 nM incubated for 24 hrs in presence of SGBS CM by qRT-PCR analysis; assay type: functional, cell-based
[19] = tested on: Hep 3B2; test: Anti-proliferative activity against human Hep3B cells assessed as increase in IL-10 mRNA level at 80 nM incubated for 24 hrs in presence of SGBS CM by qRT-PCR analysis; assay type: functional, cell-based
[20] = tested on: Hep 3B2; test: Downregulation of EZH2 expression in human Hep3B cells at 80 nM incubated for 24 hrs in presence of GSK343 by qRT-PCR analysis; assay type: functional, cell-based
[21] = tested on: Hep 3B2; test: Downregulation of HDAC1 expression in human Hep3B cells at 80 nM incubated for 24 hrs in presence of 17-AAG by qRT-PCR analysis; assay type: functional, cell-based
[22] = tested on: Hep 3B2; test: Downregulation of BCL2 mRNA expression in human Hep3B cells at 80 nM incubated for 24 hrs in presence of 17-AAG by qRT-PCR analysis; assay type: functional, cell-based
[23] = tested on: Hep 3B2; test: Downregulation of HSP90 mRNA expression in human Hep3B cells at 80 nM incubated for 24 hrs in presence of 17-AAG by qRT-PCR analysis; assay type: functional, cell-based
[24] = tested on: Hep 3B2; test: Anti-proliferative activity against human Hep3B cells assessed as reduction in cell viability at 80 nM incubated for 24 hrs in presence of SC1 by Fluoro Fire-Blue ProViaTox assay relative to control; assay type: functional, cell-based
[25] = tested on: Hep 3B2; test: Anti-proliferative activity against human Hep3B cells assessed as reduction in cell viability at 80 nM incubated for 24 hrs in presence of cisplatin by Fluoro Fire-Blue ProViaTox assay relative to control; assay type: functional, cell-based
[26] = tested on: Hep 3B2; test: Anti-proliferative activity against human Hep3B cells assessed as reduction in cell viability at 80 nM incubated for 24 hrs in presence of doxorubicin by Fluoro Fire-Blue ProViaTox assay relative to control; assay type: functional, cell-based
[27] = tested on: Hep 3B2; test: Downregulation of ZFP64 mRNA expression in human Hep3B cells at 80 nM incubated for 24 hrs in presence of 17-AAG by qRT-PCR analysis

## CN(C)Cc1ccc(S(=O)(=O)n2ccc(/C=C/C(=O)NO)c2)cc1 [RESMINOSTAT]
[1]
  Activity: Active
[2]
  Activity: Active
[3]
  Activity: Active
[4]
  Activity: Active
[5]
  Activity: 52.67%
[6]
  Activity: Active
[7]
  Activity: Active
[8]
  Activity: Active
[9]
  Activity: Active
[10]
  Activity: Active
[11]
  Activity: Active
[12]
  Activity: Active
[13]
  Activity: Active
[14]
  Activity: Active
[15]
  Activity: Active
[16]
  Activity: Active
[17]
  Activity: Active
[18]
  Activity: Active
[19]
  Activity: Active
[20]
  Activity: Active
[21]
  Activity: Active
[22]
  Activity: Active
[23]
  Activity: Active
[24]
  Activity: Active
[25]
  Activity: Active
[26]
  Activity: Active
[27]
  Activity: Active
